Legend:
Type in all cases: functional
EKVX = test: Cytotoxicity against human EKVX cells assessed as cell growth at 10 '-5 M after 48 hrs by sulforhodamine B assay; details: read-out: Activity
Procedure, shortened: (§1)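 Primary one-dose screen across the NCI 60-line panel at 10 µM. Cells were grown in RPMI 1640 with 5% FBS and 2 mM L-glutamine and held 24 h before drug. Drug was diluted from a DMSO concentrate. Exposure was 48 h at 37 °C, 5% CO2. Cells were fixed with TCA and stained with SRB, with absorbance read at 515 nm. Percent growth was calculated against time-zero and untreated control.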

IGROV-1 [1] = test: Cytotoxicity against human IGROV1 cells assessed as cell growth at 0.01 uM after 48 hrs by sulforhodamine B assay; details: IGROV-1, 48 h, read-out: Activity
OVCAR-5 [2] = test: Cytotoxicity against human OVCAR5 cells assessed as cell growth at 10 '-5 M after 48 hrs by sulforhodamine B assay; details: OVCAR-5, 48 h, read-out: Activity
LOX IMVI = test: Cytotoxicity against human LOXIMVI cells assessed as cell growth at 0.1 uM after 48 hrs by sulforhodamine B assay; details: read-out: Activity
ACHN [3] = test: Cytotoxicity against human ACHN cells assessed as cell growth at 10 uM after 48 hrs by sulforhodamine B assay; details: read-out: Activity
Procedure, shortened: (§2)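 NCI-60 five-dose screen. Cells were grown in RPMI 1640 with 5% FBS and 2 mM L-glutamine and preincubated 24 h. Compound (DMSO stock) was tested at 0.01, 0.1, 1, 10 and 100 µM for 48 h at 37 °C. Cells were fixed in situ with cold TCA (final 10%) and stained with 0.4% SRB. A515 was read, and percent growth was calculated against time-zero and control plates.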

MDA-MB-435 = test: Cytotoxicity against human MDA-MB-435 cells assessed as cell growth at 1 uM after 48 hrs by sulforhodamine B assay; details: MDA-MB-435, 48 h, read-out: Activity
MCF7 = test: Cytotoxicity against human MCF7 cells assessed as cell growth at 10 '-5 M after 48 hrs by sulforhodamine B assay; details: MCF7, 48 h, read-out: Activity
Malme-3M = test: Cytotoxicity against human MALME-3M cells assessed as cell growth at 10 uM after 48 hrs by sulforhodamine B assay; details: read-out: Activity
MOLT-4 = test: Cytotoxicity against human MOLT4 cells assessed as cell growth at 0.01 uM after 48 hrs by sulforhodamine B assay; details: MOLT-4, 48 h, read-out: Activity
OVCAR-5 [4] = test: Growth inhibition of human OVCAR5 cells after 48 hrs by sulforhodamine B assay; details: OVCAR-5, 48 h
Procedure, shortened: (§3)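 Adherent NCI-60 lines were grown in RPMI 1640 with 5% FBS and 2 mM L-glutamine, plated at 5000–40,000 cells/well and preincubated 24 h. They were then exposed to five concentrations (0.01–100 µM, from a DMSO stock) for 48 h at 37 °C, 5% CO2. Cells were fixed with cold TCA (10% final, 60 min, 4 °C) and stained with 0.4% SRB. Dye was solubilized in 10 mM Tris base and A515 read. GI50 was derived from time-zero, control and treated absorbances.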

SK-MEL-28 = test: Cytotoxicity against human SK-MEL-28 cells assessed as cell growth at 0.01 uM after 48 hrs by sulforhodamine B assay; details: SK-MEL-28, 48 h, read-out: Activity
SN12C = test: Cytotoxicity against human SN12C cells assessed as cell growth at 10 uM after 48 hrs by sulforhodamine B assay; details: read-out: Activity
SNB-19 [5] = test: Cytotoxicity against human SNB19 cells assessed as cell growth at 0.1 uM after 48 hrs by sulforhodamine B assay; details: SNB-19, 48 h, read-out: Activity
NCI-H522 [6] = test: Cytotoxicity against human NCI-H522 cells assessed as cell growth at 10 uM after 48 hrs by sulforhodamine B assay; details: NCI-H522, 48 h, read-out: Activity
HCC 2998 = test: Cytotoxicity against human HCC2998 cells assessed as cell growth at 10 '-5 M after 48 hrs by sulforhodamine B assay; details: HCC 2998, 48 h, read-out: Activity; procedure, shortened: as §1
IGROV-1 [7] = test: Cytotoxicity against human IGROV1 cells assessed as cell growth at 100 uM after 48 hrs by sulforhodamine B assay; details: IGROV-1, 48 h, read-out: Activity
BT-549 = test: Cytotoxicity against human BT549 cells assessed as cell growth at 0.01 uM after 48 hrs by sulforhodamine B assay; details: BT-549, 48 h, read-out: Activity; procedure, shortened: as §2
NCI-H23 = test: Cytotoxicity against human NCI-H23 cells assessed as cell growth at 100 uM after 48 hrs by sulforhodamine B assay; details: NCI-H23, 48 h, read-out: Activity
A498 = test: Growth inhibition of human A498 cells after 48 hrs by sulforhodamine B assay; details: A498, 48 h; for CC50: read-out: LC50 (the source's name)
Procedure, shortened: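 A498 adherent renal cells, plated in RPMI 1640 with 5% FBS and 2 mM L-glutamine, were preincubated for 24 h and then exposed for 48 h at 37 °C to 0.01–100 µM. Fixation was 10% TCA (final) for 60 min at 4 °C, then SRB staining and absorbance at 515 nm. GI50 was derived from (Ti−Tz)/(C−Tz)×100 = 50, using time-zero plates.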

U-251 [8] = test: Cytotoxicity against human U251 cells assessed as cell growth at 1 uM after 48 hrs by sulforhodamine B assay; details: U-251, 48 h, read-out: Activity
SNB-19 [9] = test: Growth inhibition of human SNB19 cells after 48 hrs by sulforhodamine B assay; details: SNB-19, 48 h; procedure, shortened: as §3
ACHN [10] = test: Cytotoxicity against human ACHN cells assessed as cell growth at 0.01 uM after 48 hrs by sulforhodamine B assay; details: read-out: Activity; procedure, shortened: as §2
PC-3 = test: Cytotoxicity against human PC3 cells assessed as cell growth at 1 uM after 48 hrs by sulforhodamine B assay; details: PC-3, 48 h, read-out: Activity
NCI-H460 = test: Cytotoxicity against human NCI-H460 cells assessed as cell growth at 10 '-5 M after 48 hrs by sulforhodamine B assay; details: NCI-H460, 48 h, read-out: Activity
NCI-H522 [11] = test: Growth inhibition of human NCI-H522 cells after 48 hrs by sulforhodamine B assay; details: NCI-H522, 48 h; procedure, shortened: as §3
SR = test: Cytotoxicity against human SR cells assessed as cell growth at 0.1 uM after 48 hrs by sulforhodamine B assay; details: read-out: Activity
U-251 [12] = test: Growth inhibition of human U251 cells after 48 hrs by sulforhodamine B assay; details: U-251, 48 h; procedure, shortened: as §3

SMILES: Clc1cccc(Cl)c1Nc1nc2cccc(Cl)c2s1
- growth at 10 µM (EKVX): -7.99%
- growth at 0.01 µM (IGROV-1 [1]): 114%
- growth at 10 µM (OVCAR-5 [2]): 1.07%
- growth at 0.1 µM (LOX IMVI): 89%
- growth at 10 µM (ACHN [3]): -99%
- growth at 1 µM (MDA-MB-435): 46%
- growth at 10 µM (MCF7): -14.7%
- growth at 10 µM (Malme-3M): -84%
- growth at 0.01 µM (MOLT-4): 107%
- GI50 (OVCAR-5 [4]): 1480 nM
- LC50 (OVCAR-5 [4]): 5610 nM
- TGI (OVCAR-5 [4]): 2880 nM
- growth at 0.01 µM (SK-MEL-28): 93%
- growth at 10 µM (SN12C): -94%
- growth at 0.1 µM (SNB-19 [5]): 90%
- growth at 10 µM (NCI-H522 [6]): -71%
- growth at 10 µM (HCC 2998): -26.1%
- growth at 100 µM (IGROV-1 [7]): -55%
- growth at 0.01 µM (BT-549): 102%
- growth at 100 µM (NCI-H23): -58%
- GI50 (A498): 260 nM
- TGI (A498): 1620 nM
- CC50 (A498): 4160 nM
- growth at 1 µM (U-251 [8]): 68%
- GI50 (SNB-19 [9]): 1340 nM
- LC50 (concentration causing 50% net cell kill) (SNB-19 [9]): 6740 nM
- TGI (SNB-19 [9]): 3000 nM
- growth at 0.01 µM (ACHN [10]): 99%
- growth at 1 µM (PC-3): 38%
- growth at 10 µM (NCI-H460): -57.9%
- GI50 (NCI-H522 [11]): 1020 nM
- TGI (NCI-H522 [11]): 2610 nM
- growth at 0.1 µM (SR): 101%
- GI50 (U-251 [12]): 1310 nM
- TGI (U-251 [12]): 2790 nM

SMILES: Cc1ccc2nc(Nc3c(C)cccc3C)sc2c1
- growth at 10 µM (EKVX): 54.1%
- growth at 0.01 µM (IGROV-1 [1]): 107%
- growth at 10 µM (OVCAR-5 [2]): 65.6%
- growth at 0.1 µM (LOX IMVI): 93%
- growth at 10 µM (ACHN [3]): 59%
- growth at 1 µM (MDA-MB-435): -8%
- growth at 10 µM (MCF7): 19.8%
- growth at 10 µM (Malme-3M): 45%
- growth at 0.01 µM (MOLT-4): 104%
- GI50 (OVCAR-5 [4]): > 100000 nM
- LC50 (OVCAR-5 [4]): > 100000 nM
- TGI (OVCAR-5 [4]): > 100000 nM
- growth at 0.01 µM (SK-MEL-28): 94%
- growth at 10 µM (SN12C): 36%
- growth at 0.1 µM (SNB-19 [5]): 87%
- growth at 10 µM (NCI-H522 [6]): 28%
- growth at 10 µM (HCC 2998): 54.1%
- growth at 100 µM (IGROV-1 [7]): 33%
- growth at 0.01 µM (BT-549): 98%
- growth at 100 µM (NCI-H23): 65%
- CC50 (A498): > 100000 nM
- growth at 1 µM (U-251 [8]): 80%
- GI50 (SNB-19 [9]): 5830 nM
- LC50 (concentration causing 50% net cell kill) (SNB-19 [9]): > 100000 nM
- TGI (SNB-19 [9]): > 100000 nM
- growth at 0.01 µM (ACHN [10]): 97%
- growth at 1 µM (PC-3): 68%
- growth at 10 µM (NCI-H460): 22.7%
- GI50 (NCI-H522 [11]): 552 nM
- TGI (NCI-H522 [11]): > 100000 nM
- CC50 (NCI-H522 [11]; read-out: LC50 (the source's name)): > 100000 nM
- growth at 0.1 µM (SR): 99%
- GI50 (U-251 [12]): 25400 nM
- LC50 (U-251 [12]): > 100000 nM
- TGI (U-251 [12]): > 100000 nM

Reference: ChEMBL document CHEMBL2040734, “Benzothiazoles: search for anticancer agents” (2012)
